Screening data: PubChem BioAssay, several laboratories
Shown are actives, neighbours in structure and some others; about 1.9% of the full set was active somewhere.
NadD inh = NadD (S. aureus) enzyme inhibition. purified NadD enzyme, colorimetric absorbance read-out. inhibition, % at 20 µM. hit rate 0.78% among 360,000; in the data active = inhibition above about 26%
XiGFP reactiv = activators of X-chromosome reactivation in mouse fibroblasts | XiGFP mouse fibroblasts, % GFP-positive cells imaging, 3 d; cells co-treated with 5-aza-dC sensitizer; scaled so ellipticine positive control = 100% | activation, % at 7.58 µM | hit rate 0.055% among 360,000;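 active = mean normalized replicate activation at least 10% and every replicate at or above 10%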;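 note: 0% = median of on-plate neutral control wells and 100% = ellipticine 6 µM median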
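Schedule: 3 d treatment, 15 min room-temperature fixation; system: 68-5-11 XiGFP fibroblast line; buffer or medium: DMEM plus 5-aza-dC sensitizer; control set: ellipticine 6 µM positive control; compound: one concentration, pinned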
Rpn11 block = inhibitors of human proteasome Rpn11; human 26S proteasome, Ub4-pepOG fluorescence polarization; 20S core pre-blocked with epoxomicin; inhibition, % at 20 µM; hit rate 0.59% among 360,000; AID 588493;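 active = inhibition at 20 µM, scaled to each plate's controls, above about 33%, limit read from the data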
Rin1-Abl PPI inh = human Rin1-Abl interaction inhibition | AID 588664 | TR-FRET Rin1/Abl binding, biochemical | inhibition, % at 7.35 µM | P00519+Q13671 | hit rate 0.4% among 360,000; in the data active = inhibition above about 5%, passing the limit was not always enough
ABHD5-PLIN5 inh = blocks binding of human ABHD5 to perilipin-5. inhibition, % at 4 µM. Q00G26+Q8WTS1. Split G. princeps luciferase complementation, luminescence, 4 h. hit rate 0.78% among 360,000;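 active = inhibition above the mean inhibition across every tested compound plus 3 SD, cut at about 22% in these data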;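 note: 0% = DMSO only wells and the 100% control is not disclosed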
Rpn11 confirm = confirmation of human proteasome Rpn11 inhibitors. inhibition, % at 20 µM. purified human 26S proteasome, Ub4-pepOG fluorescence polarization; proteasome pretreated with epoxomicin. shares compounds with Rpn11 block. hit rate 29% among 1,900
MMP-2 inh = blocks human MMP-2, flagging nonselective RPN11 hits | inhibition, % at 20 µM | shares compounds with Rpn11 block | recombinant MMP-2, FRET peptide cleavage fluorescence | hit rate 4% among 1,900 | AID 602330;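 note: human MMP-2 activated beforehand with APMA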
Thrombin FP = blocks bovine thrombin, flagging nonselective RPN11 hits. shares compounds with Rpn11 block. bovine thrombin cleavage of Ub4-pepOG, fluorescence polarization. inhibition, % at 20 µM. hit rate 13% among 1,900;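 active = mean inhibition at least 40% at 20 µM, or signal 3 deviations below plate average, so some actives read negative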;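 note: plate controls were thrombin with DMSO for no effect and buffer wells lacking thrombin for full effect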
Target sequence (P00735 whole entry, looked up): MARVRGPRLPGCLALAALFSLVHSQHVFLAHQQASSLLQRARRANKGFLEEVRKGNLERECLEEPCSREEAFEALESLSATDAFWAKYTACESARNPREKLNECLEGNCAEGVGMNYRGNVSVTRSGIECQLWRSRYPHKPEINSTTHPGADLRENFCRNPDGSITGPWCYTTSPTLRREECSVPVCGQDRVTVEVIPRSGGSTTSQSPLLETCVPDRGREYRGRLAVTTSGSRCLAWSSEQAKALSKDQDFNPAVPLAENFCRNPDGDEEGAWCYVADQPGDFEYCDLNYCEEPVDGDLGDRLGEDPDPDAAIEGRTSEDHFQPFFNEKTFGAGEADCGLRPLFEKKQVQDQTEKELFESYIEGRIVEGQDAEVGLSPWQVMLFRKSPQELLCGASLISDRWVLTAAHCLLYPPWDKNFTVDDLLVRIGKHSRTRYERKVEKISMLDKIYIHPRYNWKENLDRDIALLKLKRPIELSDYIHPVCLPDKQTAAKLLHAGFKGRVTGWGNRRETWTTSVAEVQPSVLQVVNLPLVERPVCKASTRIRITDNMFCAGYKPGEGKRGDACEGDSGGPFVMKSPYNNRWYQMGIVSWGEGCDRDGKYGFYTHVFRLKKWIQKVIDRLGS
Starred values were filed as active, the others as inactive; · = no result shown. Cut-off read from the data, not from the text of the source, unless noted: active = inhibition above about 40%; inactive = the rest.

SMILES	NadD inh	XiGFP reactiv	Rpn11 block	Rin1-Abl PPI inh	ABHD5-PLIN5 inh	Rpn11 confirm	MMP-2 inh	Thrombin FP
CC(=O)N=c1c(C#N)cc2c(=O)n3ccccc3nc2n1Cc1ccccc1	5	·	56*	2	7	-22	-37	-18
COc1ccc(C(=O)OCC(=O)N2CCCCC2)cc1[N+](=O)[O-]	-3	0	-1	0	3	·	·	·
O=C(N/N=C/C=C/c1ccccc1)c1cc2c(ccc3ccccc32)o1	21	·	99*	3	8	-10	2	-28
Cc1cc(NS(=O)(=O)c2ccc(Nc3nc(-c4sc(N)nc4C)cs3)cc2)no1	37*	·	55*	3	-4	24	28	-11
CO[C@H]1CN(C)C(=O)c2cc(NC(=O)C3CCCC3)ccc2OC[C@H](C)NC[C@H]1C	·	0	·	·	·	·	·	·
O=C(CCCSc1nc(-c2ccco2)cc(C(F)(F)F)n1)NCc1cccs1	-3	·	33*	3	6	11	-6	6
COCC(=O)Nc1ccc2c(c1)[C@H]1C[C@H](CC(=O)NCc3ccccc3)O[C@@H](CO)[C@H]1O2	·	0	·	·	·	·	·	·
Cc1ccc(NC(=O)CSc2nnc(CSc3nc(C)cc(C)n3)n2Cc2ccco2)c(C)c1	3	·	7	0	2	·	·	·
Nc1[nH]n2c(=O)cc(-c3ccccc3)nc2c1N=Nc1ccc(S(N)(=O)=O)cc1	25	0	13	-2	3	·	·	·
COc1ccc(Nc2nc3ccc(C)cc3cc2C#N)c(OC)c1	0	0	42*	-2	-3	-12	-15	-13
Cc1noc(C)c1NC(=O)Nc1ccc2c(c1)C(=O)N([C@@H](C)CO)C[C@@H](C)[C@H](CN(C)C(=O)Nc1ccc3c(c1)OCO3)OCCCC[C@@H](C)O2	·	0	·	·	·	·	·	·
COc1ccccc1CNC(=O)C[C@@H]1C[C@H]2c3cc(NC(=O)NC4CCCC4)ccc3O[C@H]2[C@H](CO)O1	·	0	·	·	·	·	·	·
COc1ccccc1/C=C\C=N\n1c(-c2ccc(Cl)cc2Cl)n[nH]c1=S	2	0	8	-5	-3	·	·	·
CO[C@@H]1CN(C)C(=O)c2ccc(NC(=O)Nc3cc(Cl)cc(Cl)c3)cc2OC[C@H](C)NC[C@@H]1C	·	0	·	·	·	·	·	·
O=C(Cn1cnc2c(nnn2-c2ccccc2)c1=O)NCc1ccc(F)cc1	-7	0	73*	-3	7	61*	46*	-8
COc1ccc(-c2ccc3c(c2)S(=O)(=O)c2cccc(C(=O)NCCOc4ccccc4)c2C3=O)cc1OC	11	·	40	2	-7	·	·	·
c1coc(-c2nnc3sc(C4CCCCC4)nn23)c1	6	·	0	-3	4	·	·	·
Cc1nc(CC(=O)N/N=C/c2ccc(OCC(=O)O)cc2)cs1	2	0	-7	-1	-11	·	·	·
Cc1nc2ccccn2c1-c1csc(NCc2ccco2)n1	2	·	103*	-3	-25	-10	34	-20
COc1ccc2c3c([nH]c2c1)[C@H](CO)N(C(=O)Nc1c(C)noc1C)CC31CCN(CC2CCCCC2)CC1	·	0	·	·	·	·	·	·
CCCN1[C@H](C(=O)OC)[C@@H](CO)[C@@H]2Cn3c(ccc(-c4cccc(C(=O)N(C)C)c4)c3=O)[C@@H]21	·	0	·	·	·	·	·	·
CCOC(=O)CSc1ccc2nnc(-c3ccccc3)n2n1	5	0	-3	-2	0	·	·	·
CCC(=O)N1CCc2cc(S(=O)(=O)N3CCc4ccccc4C3)ccc21	-1	·	56*	-5	0	8	6	11
Cc1cc(C)c2c(ccc3ccccc32)n1	-3	0	-1	2	13	·	·	·
COCCNC(=O)C[C@H]1C=C[C@H](NC(=O)NC2CCCC2)[C@H](CO)O1	·	0	·	·	·	·	·	·
SMILES	NadD inh	XiGFP reactiv	Rpn11 block	Rin1-Abl PPI inh	ABHD5-PLIN5 inh	Rpn11 confirm	MMP-2 inh	Thrombin FP
Cn1c(=O)[nH]c(=O)c2cc(C(=O)c3cc(F)ccc3O)cnc21	-4	0	68*	-4	-4	18	-22	25
COc1ccc(C(=O)N2C(=S)NC(=O)/C2=C\c2ccc(C)cc2)cc1	19	0	63*	1	-4	107*	20	75*
COc1ccc(-n2cccc2/C=C2/NC(=O)N(c3cccc(Cl)c3)C2=O)cc1	4	0	41*	0	-5	6	-18	4
CC12CCC(C/C1=N/O)C2(C)CBr (stereo not drawn)	1	0	32*	-2	8	-14	-51	-17
Cc1ccc(C(=O)O)cc1-c1ccc(/C=C2/NC(=O)N(c3ccccc3)C2=O)o1	18	·	42*	-2	5	75*	18	31
Cc1ccc(CSCC(=O)N/N=C/c2ccc(OCC(=O)Nc3ccc(C)cc3)cc2)cc1	2	·	102*	1	-1	80*	19	12
C[C@H]1CN([C@@H](C)CO)C(=O)c2cc(-c3ccc(F)cc3)cnc2O[C@@H]1CN(C)C(=O)c1ccncc1	·	0	·	·	·	·	·	·
Nc1nnc(SCc2nc3scc(-c4ccccc4)c3c(=O)[nH]2)s1	-1	·	70*	-4	3	70*	0	60*
CCCCCCCCCC[N+](C)(C)CC/C=C1/c2ccccc2Sc2ccc(Cl)cc21	26	·	48*	-3	6	38	-2	1
O=C(CN1CCN(C(=O)c2cccs2)CC1)NC1CCCCC1	-2	·	42*	-1	8	-9	-34	-24
COc1ccc(O)c(/C=N/NC(=O)c2c(C)nnn2-c2nonc2N)c1	1	1	171*	3	2	184*	21	26
CCCCC1(CO)C(=O)N(c2ccccc2)N(c2ccccc2)C1=O	-5	0	-2	-1	-1	·	·	·
CCCC(=O)NC(c1ccco1)c1cc(Cl)c2cccnc2c1O (stereo not drawn)	10	·	42*	3	4	12	16	1
CC(=O)CSc1nsc(SCC(C)=O)c1C#N	14	·	46*	-1	-31	16	50*	15
CC1CCCC(NC(=O)CCS(=O)(=O)c2cc3c(cc2Cl)NC(=O)CO3)C1C (stereo not drawn)	3	0	44*	2	-5	-11	-7	-16
CCC(=O)Nc1ccc2c(c1)C(=O)N(C)C[C@H](OC)[C@@H](C)CN(C(=O)c1ccc(F)cc1)[C@H](C)CO2	·	0	·	·	·	·	·	·
Cc1ccccc1S(=O)(=O)NCC[C@@H]1CC[C@H](NC(=O)C2CCCCC2)[C@H](CO)O1	·	0	·	·	·	·	·	·
O=C(Nc1nc(-c2nc3ccccc3s2)cs1)c1ccco1	1	0	191*	-4	-2	140*	18	24
